Experimental findings from ChEMBL document CHEMBL1157026, “Novel antileishmanial chalconoids: synthesis and biological activity of 1- or 3-(6-chloro-2H-chromen-3-yl)propen-1-ones” (Eur J Med Chem, 2010) are described below.

Data set [1] is described as follows: Cytotoxicity against BALB/c mouse peritoneal macrophage after 24 hrs by MTT assay. Type of data set: cell-based. The conditions noted are these: peritoneal macrophage cell. Summed up: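 Mouse peritoneal macrophages were seeded at 2 × 10⁵ cells/well. After adherence, the medium was replaced with medium holding one concentration per compound. Plates were incubated 24 h at 37 °C in humidified 5% CO2. Controls got culture medium plus DMSO. Viability was read by MTT colorimetric assay.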

In data set [2] the test system is Leishmania major. Nature of the data set: Antileishmanial activity against Leishmania major MRHO/IR/75/ER promastigote infected in BALB/c mouse peritoneal macrophage after 24 hrs by MTT assay. Format: functional, organism-based. Summed up:
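L. major vaccine strain MRHO/IR/75/ER, maintained by passage in BALB/c mice, grown on blood agar at 25 °C. Log-phase promastigotes at 2 × 10⁶/mL were put in phenol red-free RPMI 1640 with 10% FCS, 2 mM glutamine, pH ~7.2 and antibiotics, with serial drug dilutions, for 24 h at 25 °C. MTT (0.5 mg/mL) was added for 4 h at 37 °C; pellets were dissolved in DMSO and read on a plate reader. IC50 was determined.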
For orientation: Tetrazolium dyes change colour on reduction, which living cells bring about.

Regarding `O=C(/C=C/C1=Cc2cc(Cl)ccc2OC1)c1ccccc1Cl`, the Activity result in data set [1] was “Non-toxic”. In addition, the IC50 (commonly the concentration at which inhibition is half-maximal) in data set [2] is 1.22 µM.

On to `COc1ccc(OC)c(/C=C/C(=O)C2=Cc3cc(Cl)ccc3OC2)c1`, for which the Activity entry in data set [1] is “Non-toxic”. In data set [2], the IC50 stood at 3 µM.

On to `O=C(/C=C/C1=Cc2cc(Cl)ccc2OC1)c1ccc(Cl)cc1Cl`, for which, in data set [1], the Activity result is reported as “Non-toxic”. Further, the IC50 in data set [2] was found to be 1.91 µM.

For `COc1cccc(/C=C/C(=O)C2=Cc3cc(Cl)ccc3OC2)c1OC`, in data set [1], the Activity result was “Non-toxic”. In data set [2], this compound came in with an IC50 of 2.8 µM.

For the compound `COc1cc(C(=O)/C=C/C2=Cc3cc(Cl)ccc3OC2)cc(OC)c1OC`, the Activity result in data set [1] is given as “Non-toxic”. The same compound showed an IC50 in data set [2] of 2.06 µM.

As for `O=C(/C=C/C1=Cc2cc(Cl)ccc2OC1)c1ccccc1F`, the Activity result in data set [1] is recorded as “Non-toxic”. For the same compound, the concentration for half-maximal inhibition (IC50) in data set [2] turned out to be 2.22 µM.

In the case of `Cc1ccc(/C=C/C(=O)C2=Cc3cc(Cl)ccc3OC2)cc1`, the Activity entry in data set [1] is given as “Non-toxic”. The compound further had an IC50 in data set [2] of 2.75 µM.

Take MEGLUMINE ANTIMONATE: in data set [1], the Activity came out at 40%.

In the case of `O=C(/C=C/c1ccccc1Br)C1=Cc2cc(Cl)ccc2OC1`, the Activity result in data set [1] is “Non-toxic”. Moreover, half-maximal inhibition in data set [2] (IC50) was put at 1.33 µM.
